Experimental data: ChEMBL document CHEMBL4393665 (Eur J Med Chem, 2019); call rule not given here

Columns and labels:
[1] = target: T1, Broad substrate specificity ATP-binding cassette transporter ABCG2 (Homo sapiens, UniProt Q9UNQ0); experiment: Inhibition of BCRP (unknown origin) in MDCK-BCRP assessed as inhibtion of hoechst 33342 transport incubated for 30 mins by fluorescence assay
T1 sequence (Q9UNQ0 whole entry): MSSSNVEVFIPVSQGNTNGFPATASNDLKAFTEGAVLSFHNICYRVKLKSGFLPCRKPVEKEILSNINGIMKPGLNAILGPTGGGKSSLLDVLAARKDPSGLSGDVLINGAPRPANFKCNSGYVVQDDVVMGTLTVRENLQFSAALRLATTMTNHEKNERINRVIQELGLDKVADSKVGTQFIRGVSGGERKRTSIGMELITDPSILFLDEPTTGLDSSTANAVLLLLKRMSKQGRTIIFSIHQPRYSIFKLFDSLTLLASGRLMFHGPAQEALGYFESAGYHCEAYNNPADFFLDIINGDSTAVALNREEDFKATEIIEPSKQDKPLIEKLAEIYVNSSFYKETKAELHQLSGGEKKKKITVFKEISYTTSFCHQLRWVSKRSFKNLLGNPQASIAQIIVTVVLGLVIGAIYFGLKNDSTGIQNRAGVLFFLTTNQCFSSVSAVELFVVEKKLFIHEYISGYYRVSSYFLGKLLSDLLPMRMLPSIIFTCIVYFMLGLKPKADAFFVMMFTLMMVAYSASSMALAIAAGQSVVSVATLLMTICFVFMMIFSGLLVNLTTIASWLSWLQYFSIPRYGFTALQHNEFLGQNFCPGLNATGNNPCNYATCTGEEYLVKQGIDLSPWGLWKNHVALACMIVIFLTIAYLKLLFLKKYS

[2] = target: T2, ATP-dependent translocase ABCB1 (Homo sapiens, UniProt P08183); experiment: Inhibition of P-glycoprotein (unknown origin) in MDCK-MDR1 assessed as inhibtion of calcein-AM transport incubated for 30 mins by fluorescence assay; format: cell-based
[3] = target: T2, ATP-dependent translocase ABCB1; experiment: Inhibition of P-glycoprotein-mediated Rhodamine-123 efflux in human K562/DOX cells assessed as […] at 1 uM […] by flow cytometry relative to control; format: cell-based; parameters: scale not given: the % may be the effect or the level left; conditions: 0.5 h
Outline: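 K562/DOX cells were loaded with 5 µM rhodamine-123 for 30 min. They were then washed and held 10 min in rhodamine-free medium, with or without modulator at 1.0 µM. Verapamil at 3.0 µM was the reference. Flow cytometry median fluorescence after efflux was divided by that after uptake and expressed as a percentage. Mean ± SE of three independent experiments.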

[4] = Half life in human plasma at 1 uM by LC-MS/MS analysis; format: ADME, cell-free
Outline: (§1)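 Samples were incubated in phosphate buffer or human plasma and analysed by LC-MS/MS in product ion scan mode. Analyte concentration was monitored over incubation time. The slope of ln(concentration) versus time gave the first-order degradation rate constant k, and t1/2 was calculated from k. Ketoprofen ethyl ester served as a reference to confirm that the plasma batch was enzymatically active.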

[5] = Half life in PBS at 1 uM by LC-MS/MS analysis; format: physicochemical
Outline: as §1

[6] = target: T2, ATP-dependent translocase ABCB1; experiment: Inhibition of P-glycoprotein-mediated Rhodamine-123 efflux in human K562 cells assessed as Rhodamine-123 accumulation at 1 uM preincubated for 15 mins followed by Rhodamine-123 addition measured after 30 mins by flow cytometry; format: cell-based; conditions: k562, 0.5 h
[7] = target: T2, ATP-dependent translocase ABCB1; experiment: Inhibition of P-gp in human K562/DOX cells assessed as drug level causing 50% increase in nuclear pirarubicin concentration incubated for 30 mins by spectroflurometry; format: cell-based; conditions: read-out: I0.5
Outline: (§2)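 Pirarubicin uptake into nuclei was measured in P-gp-overexpressing, doxorubicin-resistant K562/DOX cells. [I]0.5 is the modulator concentration giving a half-maximal increase (α = 0.5) in nuclear pirarubicin concentration. αmax is the maximum increase obtainable in resistant cells. Mean ± SE of three independent experiments.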

[8] = target: T2, ATP-dependent translocase ABCB1; experiment: Inhibition of P-gp in human K562/DOX cells assessed as drug level causing maximum increase in nuclear pirarubicin concentration incubated for 30 mins by spectroflurometry relative to control; format: cell-based; conditions: 0.5 h
Outline: as §2

[9] = target: T2, ATP-dependent translocase ABCB1; experiment: Inhibition of P-glycoprotein (unknown origin) in MDCK-MDR1 assessed as reduction of ATP consumption pre-incubated for 2 hrs followed by substrate addition shaken for 5 mins by luminescence assay; format: cell-based; conditions: mdck-mdr1, 5 min

T2 sequence (P08183 whole entry): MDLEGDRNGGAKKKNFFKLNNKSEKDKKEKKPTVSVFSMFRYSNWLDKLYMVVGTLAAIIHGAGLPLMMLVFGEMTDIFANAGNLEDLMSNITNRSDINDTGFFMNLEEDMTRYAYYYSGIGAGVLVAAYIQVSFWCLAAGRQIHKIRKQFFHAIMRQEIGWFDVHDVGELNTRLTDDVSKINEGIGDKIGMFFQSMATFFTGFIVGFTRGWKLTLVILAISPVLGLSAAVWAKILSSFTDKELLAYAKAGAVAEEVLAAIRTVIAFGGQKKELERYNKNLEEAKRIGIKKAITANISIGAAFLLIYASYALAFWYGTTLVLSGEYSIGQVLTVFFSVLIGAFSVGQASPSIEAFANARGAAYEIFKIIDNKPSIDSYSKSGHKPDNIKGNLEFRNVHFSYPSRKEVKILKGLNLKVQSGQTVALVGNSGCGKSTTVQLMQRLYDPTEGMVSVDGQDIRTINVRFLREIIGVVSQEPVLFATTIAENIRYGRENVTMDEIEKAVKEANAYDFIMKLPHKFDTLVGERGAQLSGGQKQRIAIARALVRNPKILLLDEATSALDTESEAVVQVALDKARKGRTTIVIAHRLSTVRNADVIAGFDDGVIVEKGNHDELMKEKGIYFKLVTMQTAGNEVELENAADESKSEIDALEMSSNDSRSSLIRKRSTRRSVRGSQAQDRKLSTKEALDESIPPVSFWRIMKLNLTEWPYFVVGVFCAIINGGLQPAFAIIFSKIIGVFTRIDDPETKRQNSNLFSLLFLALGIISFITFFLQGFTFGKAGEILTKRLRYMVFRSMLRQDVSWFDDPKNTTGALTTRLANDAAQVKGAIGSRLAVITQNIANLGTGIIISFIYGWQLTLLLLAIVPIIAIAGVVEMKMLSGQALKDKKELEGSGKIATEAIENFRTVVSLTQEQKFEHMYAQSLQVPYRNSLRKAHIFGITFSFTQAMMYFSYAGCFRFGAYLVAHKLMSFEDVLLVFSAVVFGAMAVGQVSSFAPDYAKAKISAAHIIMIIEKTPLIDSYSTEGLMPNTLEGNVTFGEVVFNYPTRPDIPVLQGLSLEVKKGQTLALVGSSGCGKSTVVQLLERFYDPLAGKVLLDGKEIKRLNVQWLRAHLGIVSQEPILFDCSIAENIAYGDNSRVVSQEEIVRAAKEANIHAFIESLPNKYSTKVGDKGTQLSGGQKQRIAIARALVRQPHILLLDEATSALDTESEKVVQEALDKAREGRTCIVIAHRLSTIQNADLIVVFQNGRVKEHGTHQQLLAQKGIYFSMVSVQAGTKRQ

| Structure (SMILES) | EC50 [1] [nM] | EC50 [2] [nM] | Activity [3] [%] | half-life at 1 µM [4] [h] | half-life at 1 µM [5] [h] | inhibition (INH) [6] | IC50 [7] [nM] | Alpha max [8] | inhibition (INH) [9] |
| --- | --- | --- | --- | --- | --- | --- | --- | --- | --- |
| COc1cc(/C=C/C(=O)OCCCCCCN(C)CCCCOC(=O)c2c3ccccc3cc3ccccc23)cc(OC)c1OC | 3800 | 520 | 92.8 | > 4 | > 4 | Not Active | 20 | 0.94 | Not Active |
| COc1cc(/C=C/C(=O)OCCCCCCCN(C)CCCOC(=O)c2cc(OC)c(OC)c(OC)c2)cc(OC)c1OC | 8100 | 210 | 58.4 | > 4 | > 4 | Not Active | 60 | 0.99 | Not Active |
